Published values from different studies.
Protocols differ between the studies behind these lines.
Target: Insulin receptor-related protein (INSRR, Homo sapiens, UniProt P14616)

CN1CC(Oc2cnc(C#N)cc2-c2ccn3nc(NC(=O)C4CC4)cc3c2)C1  inhibition (enzyme activity; inhibitor; 1 µM): -4%
COc1cc(Cl)c(C(=O)N[C@@H](CN[C@H]2CC[C@@H](N)CC2)Cc2ccc(C#N)cc2)cc1-c1ccc(CN[C@H](C)c2ccc(C)cc2)o1  remaining activity (enzyme activity; inhibitor; 1 µM): 98%
CCOC(=O)c1cc2cc(-c3cc(C(=O)NCc4ccc(C(=O)O)cc4)nn3C)ccc2[nH]1  remaining binding (cell-free assay; competition with immobilised ligand; 0.1 µM): 77%
COc1cc(Nc2cnc(C#N)c(O[C@H](C)CN(C)C)n2)ncc1-c1cnn(C)c1  remaining activity (enzyme activity; inhibitor; radiometric; 10 µM): 89%
N#CCCc1ccc2c(c1)-c1[nH]c3ccc([N+](=O)[O-])cc3c1CC(=O)N2  remaining signal (cell-free assay; 0.5 µM): 99.2%
CN(C)CC#Cc1ccc(OCCCc2sc(N3CCc4cccc(C(=O)Nc5nc6ccccc6s5)c4C3)nc2C(=O)O)c(F)c1  remaining binding (cell-free assay; competition with immobilised ligand; 1 µM): 90%
Cc1ccc(NC(=O)c2ccc(C)c(C(F)(F)F)c2)cc1C#Cc1nn(C2CCC(O)CC2)c2ncnc(N)c12 (stereo not shown)  remaining signal (cell-free assay; 10 µM): 107%
Nc1nc(Nc2ccccc2)sc1C(=O)c1c(F)cccc1F  remaining activity (enzyme activity; inhibitor; 10 µM): 24%
Cc1ccc(C(=O)NCc2ccsc2)cc1C#Cc1cn(C(C)C)c2ncnc(N)c12  activity vs control (enzyme activity; inhibitor; 1 µM): 105%
FC(F)c1nc2ccccc2n1-c1nc(N2CCOCC2)nc(N2CCOCC2)n1  remaining activity (enzyme activity; inhibitor; 10 µM): 88%
CN(C)c1ncnc(-c2ccc3nc(Nc4cc(CN5CCN(C(=O)CC(F)(F)F)CC5)ccn4)[nH]c3c2)c1Cl  remaining binding (cell-free assay; competition with immobilised ligand; 1 µM): 95%
Cc1cc(NC(=O)c2cccc3cc(-c4cccc5[nH]nc(N)c45)ccc23)ccc1F  activity vs control (enzyme activity; inhibitor; 0.1 µM): 106%
O=C1Nc2ccc(Cl)cc2C1=Cc1cc(Cl)c(O)c(Cl)c1  remaining signal (cell-free assay; 0.5 µM): 100%
Cc1sc(C(=O)NC2COC2)cc1-n1cc(NC(=O)Nc2c(F)cccc2Cl)cn1  remaining activity (enzyme activity; inhibitor; 10 µM): 71.9%
COc1cc(-c2cn(C3CCc4c(F)cccc4N(CC(F)(F)F)C3=O)nn2)ccc1-n1cnc(C)c1 (stereo not shown)  remaining binding (cell-free assay; competition with immobilised ligand; 1 µM): 100%
O=C(Nc1cnn(-c2csc(C(=O)NC3COC3)c2)c1)Nc1c(F)cccc1Cl  remaining activity (enzyme activity; inhibitor; 5 µM): 75.9%
CC(C)(C)C(=O)c1sc(NC2CCCCC2)nc1N  remaining activity (enzyme activity; inhibitor; 10 µM): 93%
CC/C(=N\NC(=O)NCc1cccc(O)c1)c1ccc(O)c(C)c1O  inhibition (enzyme activity; inhibitor; 0.1 µM): 1.7%
CCN(CC)CCNC(=O)c1c(C)[nH]c(/C=C2\C(=O)Nc3ccc(F)cc32)c1C  inhibition (enzyme activity; inhibitor; 10 µM): 78%
CC(C)(C)c1nc(-c2cccc(NS(=O)(=O)c3c(F)cccc3F)c2F)c(-c2ccnc(N)n2)s1  remaining activity (enzyme activity; inhibitor; radiometric; 1 µM): 103%
O=C(Nc1cccnn1)N1CCC(=Cc2cccc(Oc3ccc(C(F)(F)F)cn3)c2)CC1  remaining binding (cell-free assay; competition with immobilised ligand; 1 µM): 100%
COc1cc2ncnc(Nc3ccc(Oc4ccccc4)c(C)c3C)c2cc1OC  inhibition (enzyme activity; inhibitor; 1 µM): 2%
CC(=O)N1CCC(c2ccc(C(=O)NC(=N)N)cc2C(F)(F)F)CC1  remaining binding (cell-free assay; competition with immobilised ligand; 1 µM): 100%
COc1cc2nccc(Oc3ccc(NC(=O)c4c5n(n(-c6ccc(F)cc6)c4=O)CCCC5)cc3)c2cc1OC  inhibition (enzyme activity; inhibitor; 0.1 µM): 5%
Cc1ccc(Nc2nccc(N(C)c3ccc4c(C)n(C)nc4c3)n2)cc1S(N)(=O)=O  inhibition (enzyme activity; inhibitor; 10 µM): 41%
O=C(NC[C@@H]1[C@H]2CN(C(=O)OCc3cc(C(F)(F)F)cc(C(F)(F)F)c3)C[C@@H]12)c1ccc2[nH]nnc2c1  remaining binding (cell-free assay; competition with immobilised ligand; 1 µM): 83%
CNC(=O)c1cc(Oc2ccc(NC(=O)Nc3ccc(Cl)c(C(F)(F)F)c3)cc2)ccn1  inhibition (enzyme activity; inhibitor; 0.3 µM): -25%
O=C(O)[C@@H]1[C@@H](Cn2nnc3ccccc3c2=O)CC[C@H]1C(=O)c1ccc(OCCC2CCOCC2)cc1  remaining binding (cell-free assay; competition with immobilised ligand; 1 µM): 100%
